Molecules are shown by their SMILES. Activity calls are given as the source filed them.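 The calls were made as follows, unless noted: active = inhibition of the reporter signal at or above 50%; inactive = inhibition below 50%.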

The nature of assay [1]: inhibitors of TNFa-induced NFkB p65 translocation, primary screen, imaging, HUVEC, MLSMR starter and 10KST1 sets (AID 438;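 active = inhibition above 20% together with a positive visual image hit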;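 also: compound added about 3h40 before a 20 min TNFalpha stimulation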;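 as to inhibition: signal is the nuclear over cytoplasmic p65 intensity ratio per well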). Conditions: HUVEC TNFa-induced p65 nuclear translocation; cell count: measured here: nuclei count (cytotoxicity indicator), at 2.08 µM; inhibition: at 2 µM, stronger effect = higher value, 0% TNFa-plus-vehicle, 100% no-TNFa wells.
A short description of assay [2]: inhibitors of mutant huntingtin aggregation, primary screen, imaging, exon1htt(103Q)mCFP cells, high-content imaging (AID 483;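 active = visual image review flags a hit and inhibition of aggregation exceeds 20%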;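 also: compound exposure lasted 3 days before fixation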;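 as to nuclei count: percent of the per-plate median nuclei count of sample wells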). The note with it: exon1htt(103Q)mCFP cell line, aggregate imaging, at 2 µM; inhibition of aggregation: stronger effect = higher value; nuclei count: measured here: cell count, toxicity.
Assay [3] can be described thus: inhibitors of E-selectin induction by TNFa, primary screen, imaging, HUVEC, immunofluorescence, MLSMR starter and 10KST1 sets (AID 487;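 active = visually confirmed hit in the image check and inhibition above 20%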;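 as to inhibition: signal is fraction of cell area covered by stained E-selectin grains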;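 as to nuclei count: 100% = median nuclei count of all wells on the same plate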). The note with it: HUVEC TNFalpha-induced E-selectin immunofluorescence imaging, at 2 µM; inhibition: stronger effect = higher value; nuclei count: measured here: cell number, toxicity.
Assay [4] has as its target Voltage-gated potassium channel subunit beta-2 (Rattus norvegicus) (UniProt P62483). As to the kind of experiment: KvBeta enzyme negative modulators, primary screen, biochemical, NADPH fluorescence (AID 622;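 active = fluorescence slope higher than the sample average by over 3 SD, cut at about -0.22 in these data, passing the limit was not always enough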;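 also: slope of raw intensity against log time taken from 70 to 1610 s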). The note with it: recombinant KvBeta, 4-cyanobenzaldehyde reduction, at 10 µM, stronger effect = higher value.
For assay [5] the target is unchanged. Kind of assay: KvBeta positive modulators, primary screen, biochemical, NADPH fluorescence (AID 623;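 active = NADPH fluorescence slope more negative than the mean of all samples by about 3 SD, 99.7% confidence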;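 also: fluorescence intensity change per second fitted from 20 to 320 s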). The note with it: Recombinant KvBeta, NADPH fluorescence decrease slope, 10 min; at 10 µM; stronger effect = lower value.
Assay [6] concerns the target Alpha-2C adrenergic receptor (Homo sapiens) (UniProt P18825). Kind of assay: modulators of alpha2C/GIRK thallium flux, primary screen, cell-based, HEK293 alpha2C/GIRK1/2 (AID 624;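 active = fluorescence slope after compound addition differing from the mean of all screened samples at 99.7% confidence, in either direction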;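 also: slope of fluorescence ratio to pre-addition baseline per second over 15 to 24 s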). Conditions: thallium flux BTC fluorescence, at 10 µM, actives lie on both sides.
Assay [7] is described as follows: inhibitors of larval lipid processing in zebrafish, primary screen, whole organism, PED6 fluorescence, gall bladder and intestine (AID 686;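 active = a full or partial loss of lipid-probe fluorescence in the fish gall bladder, intestine or both, judged by eye; inactive = no fluorescence loss, or compound toxic to the fish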;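 also: larvae 5 to 7 days old with five fish per well; signal comes from phospholipase A2 cleavage of quenched PED6 carried via bile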). The note with it: Zebrafish larvae PED6 lipid processing, fluorescence scoring; screened at 20 µM (by protocol). In outline: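 System: live zebrafish larvae aged 5-7 days, whole organism; measure: graded gall bladder and intestinal fluorescence inhibition per well; incubation: overnight exposure; reagent: ingested quenched lipid PED6 at 100 nM; signal: By-eye fluorescence microscopy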

Assay [8] in a line: inhibitors of Sendai virus-induced IRF3 signaling, primary screen, TLR/RLR signaling modifier project, cell-based, Sendai virus stimulus, luciferase, 10K MLSCN set (AID 602276;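 active = inhibition at or above 50% at 10 µM; inactive = inhibition below 50%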;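 also: firefly luciferase from ISG56 promoter only with Renilla not read in this screen; 0% = Sendai virus plus DMSO and 100% = medium plus DMSO without virus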). Conditions: HEK293 RL24 IRF3 luciferase reporter, at 10 µM, stronger effect = higher value. Background: A reporter such as luciferase makes a cellular process visible.
Assay [9] can be described thus: inhibitors of poly I:C-induced TLR3 signaling, primary screen, cell-based, poly I:C stimulus, luciferase, 10K MLSCN set (AID 602277). Conditions: HEK293-TLR3 RL24 IRF3 luciferase reporter, at 10 µM, stronger effect = higher value.

Chain of Voltage-gated potassium channel subunit beta-2 (Rattus norvegicus) (P62483 whole entry, looked up): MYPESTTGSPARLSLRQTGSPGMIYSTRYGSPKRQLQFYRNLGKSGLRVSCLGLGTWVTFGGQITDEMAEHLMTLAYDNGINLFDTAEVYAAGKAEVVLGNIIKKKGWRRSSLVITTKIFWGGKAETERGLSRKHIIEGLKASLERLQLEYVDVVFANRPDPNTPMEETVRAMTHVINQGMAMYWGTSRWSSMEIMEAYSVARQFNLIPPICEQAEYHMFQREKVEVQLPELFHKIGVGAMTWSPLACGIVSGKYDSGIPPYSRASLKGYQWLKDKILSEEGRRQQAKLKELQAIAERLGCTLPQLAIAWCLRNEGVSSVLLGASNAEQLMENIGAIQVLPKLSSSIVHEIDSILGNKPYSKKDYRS
Chain of Alpha-2C adrenergic receptor (Homo sapiens) (P18825 whole entry, looked up): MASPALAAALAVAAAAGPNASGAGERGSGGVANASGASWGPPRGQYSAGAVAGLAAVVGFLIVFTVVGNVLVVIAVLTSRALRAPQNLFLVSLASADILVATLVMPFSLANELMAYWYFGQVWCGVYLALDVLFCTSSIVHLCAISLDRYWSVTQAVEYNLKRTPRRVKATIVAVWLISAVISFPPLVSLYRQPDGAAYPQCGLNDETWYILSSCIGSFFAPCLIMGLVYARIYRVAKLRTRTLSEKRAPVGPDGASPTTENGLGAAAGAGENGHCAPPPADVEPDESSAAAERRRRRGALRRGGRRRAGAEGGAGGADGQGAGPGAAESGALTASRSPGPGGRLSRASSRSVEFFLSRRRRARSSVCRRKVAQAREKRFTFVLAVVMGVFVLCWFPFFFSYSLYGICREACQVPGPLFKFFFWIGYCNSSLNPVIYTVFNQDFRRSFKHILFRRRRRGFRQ

Take `O=C(O)CC(C(=O)Nc1cccc(C(F)(F)F)c1)C1CCCO1` (stereo unspecified): the cell count in [1] is 548. The inhibition in assay [1] is -10.1% (inactive); in assay [3] it was 2.3% (inactive); in [8], -2.64% (inactive); in assay [9], 7.18% (inactive). Also, in assay [2], the inhibition of aggregation is 9.8% (inactive). Moreover, the nuclei count in assay [2] came to 101%; in assay [3], 92.1%. Further, the fluorescence slope in assay [4] was -0.375 (inactive). For the same molecule, in assay [5], the NADPH fluorescence slope is -2.9e-05 (inactive). In addition, the slope in [6] was 0.00461 (inactive). Moreover, the molecule was classed as inactive in assay [7].
As to `COCCCn1c(=N)c(C(=O)NCC2CCCO2)cc2c(=O)n3cccc(C)c3nc21` (stereo unspecified), in assay [1], the cell count was determined as 587. The inhibition in assay [1] was -8.8% (inactive); in assay [3] it was 28.1% (inactive); in assay [8], 11.6% (inactive); in assay [9], 21% (inactive). Also, the inhibition of aggregation in assay [2] is -3.1% (inactive). Also, the nuclei count is 78.6% in assay [2] and 67.6% in assay [3]. Moreover, in assay [4], the fluorescence slope was -0.0296 (active). In addition, the NADPH fluorescence slope in assay [5] is -1.3e-05 (inactive). Further, the slope in [6] was 0.00471 (inactive). Moreover, the outcome in assay [7] was inactive.
In the case of `CSc1ccccc1NC(=O)CN(c1ccccc1)S(=O)(=O)N(C)C`, the cell count in [1] is 429. Besides, the inhibition in assay [1] is -0.8% (inactive); in assay [3], 4.1% (inactive); in [8] it was 15.6% (inactive); in assay [9] it was 20.5% (inactive). Moreover, in assay [2], the inhibition of aggregation was 1.4% (inactive). Moreover, the nuclei count in assay [2] came out at 96%; in assay [3], 140%. Also, the fluorescence slope in [4] was -0.356 (inactive). In addition, the NADPH fluorescence slope in assay [5] was 3.3e-06 (inactive). In addition, in [6], the slope is 0.00624 (inactive). Also, the molecule was called inactive in assay [7].
For the molecule `CCN(CC)S(=O)(=O)c1ccc2c(c1)nc(SCn1nnc3ccccc3c1=O)n2CC`, the cell count in assay [1] amounted to 765. Further, the inhibition in [1] is 6% (inactive); in assay [3] it was -114% (inactive); in assay [8] it was 15.4% (inactive); in [9], 11.9% (inactive). Also, the inhibition of aggregation in assay [2] is 6.8% (inactive). For the same molecule, the nuclei count in assay [2] is 94.2%; in assay [3] it was 129%. The fluorescence slope in assay [4] is -0.433 (inactive). For the same molecule, the NADPH fluorescence slope in [5] was -6.2e-05 (inactive). The slope in [6] was 0.00509 (inactive). In addition, the outcome in assay [7] was inactive.
On to `CCC(CCC(=O)Nc1cccc(C(=O)O)c1)C(=O)O` (stereo unspecified), for which the cell count in assay [1] turned out to be 506. The inhibition was 8.8% (inactive) in [1], 49.6% (inactive) in assay [3], 4.27% (inactive) in assay [8] and -4.76% (inactive) in assay [9]. For the same molecule, the inhibition of aggregation in assay [2] is 10.2% (inactive). In addition, the results for the nuclei count in assay [2] and in assay [3] were 86.5% and 74.2%, respectively. Moreover, the fluorescence slope in [4] is -0.448 (inactive). For the same molecule, the NADPH fluorescence slope in assay [5] is -2.4e-05 (inactive). Besides, the slope in [6] is 0.00563 (inactive). Besides, in assay [7], the outcome was inactive.
Consider `O=C(Cc1nc2ccccc2s1)c1ccc(O)cc1O`, for which the cell count in [1] stood at 322. Also, the inhibition is 1.1% (inactive) in assay [1], -98.2% (inactive) in assay [3], -33.1% (inactive) in assay [8] and -88.7% (inactive) in [9]. Moreover, in [2], the inhibition of aggregation is -15.5% (inactive). In addition, the nuclei count is 88.3% in [2] and 124% in [3]. Also, in assay [4], the fluorescence slope is -0.391 (inactive). Further, the NADPH fluorescence slope in assay [5] was -0.000109 (inactive). For the same molecule, the slope in assay [6] was 0.00457 (inactive). Moreover, in [7], the outcome was inactive.
In the case of `CC(=O)N1CN(C2CCCC2)Cc2c1sc1c2CCCC1`, the cell count in assay [1] came out at 793. Also, the inhibition in assay [1] is -14% (inactive); in [3], 26.2% (inactive); in assay [8] it was 5.21% (inactive); in assay [9], 20% (inactive). Moreover, the inhibition of aggregation in [2] was 11.7% (inactive). The nuclei count in assay [2] is 99.2%; in [3], 90.6%. The fluorescence slope in assay [4] is -0.433 (inactive). For the same molecule, the NADPH fluorescence slope in [5] was -1.9e-07 (inactive). In addition, the slope in assay [6] was 0.00682 (inactive). The outcome in assay [7] was inactive.
As for `COc1ccc(NC(=O)Nc2ccccc2C)c(OC)c1`, the cell count in assay [1] is 371. Besides, the inhibition in assay [1] is 1.5% (inactive); in assay [3], -31.1% (inactive); in [8], 6.08% (inactive); in [9], 12.1% (inactive). For the same molecule, the inhibition of aggregation in assay [2] is -3.2% (inactive). Moreover, the nuclei count in [2] was determined as 107%; in assay [3] it was 116%. Besides, the fluorescence slope in [4] is -0.379 (inactive). Besides, in assay [5], the NADPH fluorescence slope is -7.9e-05 (inactive). The slope in assay [6] was 0.00603 (inactive). Moreover, the molecule was classed as inactive in assay [7].
`O=C(CCn1[nH]c(=O)c2ccccc2c1=O)NCCO`: the cell count in [1] worked out at 588. In addition, the inhibition is -6.5% (inactive) in [1], -35.4% (inactive) in assay [3], 1.06% (inactive) in [8] and -8.68% (inactive) in [9]. Further, the inhibition of aggregation in assay [2] is 0.4% (inactive). The nuclei count in assay [2] came to 97.8%; in assay [3], 71.1%. Further, the fluorescence slope in assay [4] was -0.361 (inactive). Besides, in assay [5], the NADPH fluorescence slope was -5.6e-05 (inactive). Further, the slope in assay [6] was 0.00681 (inactive). The molecule was classed as inactive in assay [7].
Take `Cc1nn(-c2ccccc2)c2[nH]c(C(F)(F)F)cc(=O)c12`: the cell count in [1] was 364. Also, the inhibition in assay [1] is 0.7% (inactive); in [3], -10.5% (inactive); in assay [8], 5.93% (inactive); in assay [9], -1.53% (inactive). Further, in assay [2], the inhibition of aggregation was 17.9% (inactive). In addition, the figures for the nuclei count in assay [2] and in [3] were 103% and 97.8%, respectively. Further, in assay [4], the fluorescence slope was -0.411 (inactive). In addition, the NADPH fluorescence slope in [5] was -4.4e-05 (inactive). Besides, in assay [6], the slope is 0.00725 (inactive). Further, the molecule was called inactive in assay [7].
`COc1ccccc1OCc1nc2ccccc2[nH]1`: in assay [1], the cell count amounted to 391. In addition, the inhibition in assay [1] was 1.3% (inactive); in [3], 29.8% (inactive); in [8] it was -14.3% (inactive); in assay [9], -80.7% (inactive). Further, the inhibition of aggregation in assay [2] was 19.9% (inactive). Moreover, the nuclei count in assay [2] came to 101%; in assay [3] it was 86.3%. The fluorescence slope in assay [4] is -0.444 (inactive). Moreover, the NADPH fluorescence slope in assay [5] is -7e-05 (inactive). In addition, the slope in assay [6] was 0.0055 (inactive). Moreover, in assay [7], the call was inactive.
As for `COc1ccc(OC)c(NC(=O)CSc2nnc(-c3ccco3)n2-c2ccccc2)c1`, in assay [1], the cell count turned out to be 552. The inhibition in assay [1] is 10.2% (inactive); in assay [3], -59.6% (inactive); in assay [8], 12.9% (inactive); in assay [9], 12.9% (inactive). In addition, in assay [2], the inhibition of aggregation was 9.3% (inactive). In addition, the nuclei count in [2] came out at 104%; in assay [3] it was 98.9%. In addition, the fluorescence slope in assay [4] was -0.466 (inactive). Further, in assay [5], the NADPH fluorescence slope was -3.5e-05 (inactive). In addition, the slope in [6] was 0.00516 (inactive). Further, the molecule was called inactive in [7].
Turning to `CCOC(=O)N1CCN(C(=O)c2cnn(-c3ccccc3)c2NC(=O)c2ccccc2F)CC1`, in assay [1], the cell count was 397. Also, the inhibition is 12.1% (inactive) in [1], -69.8% (inactive) in assay [3], 16% (inactive) in [8] and 17.2% (inactive) in assay [9]. For the same molecule, the inhibition of aggregation in [2] was 1.7% (inactive). Also, the values for the nuclei count in [2] and in assay [3] were 117% and 106%, respectively. In addition, the fluorescence slope in [4] is -0.34 (inactive). For the same molecule, in assay [5], the NADPH fluorescence slope is -3.7e-05 (inactive). In addition, the slope in assay [6] was 0.00614 (inactive). In addition, the molecule was classed as inactive in [7].

As a reminder, the inhibition is the relative decrease from the control value, in per cent.

The values are drawn from PubChem BioAssay.
